Hits are enriched below; roughly 4.7% of the tested compounds scored in any of these assays.
ADAM17 inh: ADAM17 inhibition, QFRET primary screen; P78536; recombinant ADAM17, EDANS/DABCYL FRET peptide cleavage; inhibition, % at 6.95 µM; 370,000 tested, 0.83% active;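 active = inhibition above the mean of compounds lying between control limits plus 3 SD, set per campaign, cut at about 8.5% in these data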
Target sequence (P78536 215-824 limits assumed): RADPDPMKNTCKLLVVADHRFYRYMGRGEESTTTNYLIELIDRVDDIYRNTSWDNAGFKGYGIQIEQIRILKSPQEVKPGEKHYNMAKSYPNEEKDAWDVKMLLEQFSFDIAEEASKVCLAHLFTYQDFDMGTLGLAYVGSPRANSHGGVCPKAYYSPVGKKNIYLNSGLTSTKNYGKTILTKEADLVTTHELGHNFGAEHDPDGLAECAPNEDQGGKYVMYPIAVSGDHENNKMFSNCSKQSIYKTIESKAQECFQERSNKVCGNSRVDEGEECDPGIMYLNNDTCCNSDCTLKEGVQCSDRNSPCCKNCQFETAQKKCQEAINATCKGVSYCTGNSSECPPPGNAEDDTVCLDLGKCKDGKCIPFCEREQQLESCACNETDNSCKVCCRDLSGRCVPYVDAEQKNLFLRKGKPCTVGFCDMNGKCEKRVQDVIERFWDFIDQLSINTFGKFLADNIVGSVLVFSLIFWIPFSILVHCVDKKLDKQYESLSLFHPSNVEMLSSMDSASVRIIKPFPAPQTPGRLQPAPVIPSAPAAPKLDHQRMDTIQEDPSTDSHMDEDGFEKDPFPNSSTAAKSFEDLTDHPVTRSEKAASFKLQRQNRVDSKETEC
NR3A LBD binder: NR3A (human) ligand-binding domain modulation; 340,000 tested, 2.5% active; NR3A LBD differential scanning fluorimetry, Tm shift; 0% = protein alone, 100% = glycine-bound protein; Tm shift relative to glycine control, % at 25 µM;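 active = melting temperature shift of at least 10% of the positive control shift, at one fixed dose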
SKN-1 inh: blocks SKN-1 activity in C. elegans. C. elegans VP596 Pgst-4::GFP/RFP ratio, acrylamide-induced, 24 h. inhibition, % at 21.8 µM. 360,000 tested, 0.49% active;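 active = interference check ratio from 0.5 to 1.5 plus GFP to RFP signal ratio inhibition reaching or exceeding a fixed threshold, cut at about 30% in these data, passing the limit was not always enough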
MT1-MMP act inh: inhibitors of human MT1-MMP activation; P50281; HT1080 RFP-PRO-GFP cells, GFP/RFP ratio fluorescence, overnight; percent of plate control window, DMSO zero; GFP/RFP ratio change, % at 20 µM; 360,000 tested, 0.061% active; AID 651647;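 active = GFP/RFP ratio change of at least 30% with cell ATP level not reduced by more than half and red fluorescence within 50% of control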
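Test system: HT1080 RFP-PRO-GFP cells; Benchmarks: DMSO and RFP-L50D-GFP cell wells; Timing: cells overnight before dosing, compound overnight, 37 °C, 5% CO2; Compound: one 20 µM compound dose with 1% DMSO; Read-out: GFP/RFP fluorescence ratio.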
ADAM10 inh: ADAM10 inhibition, QFRET primary screen; O14672; recombinant ADAM10, EDANS/DABCYL FRET peptide cleavage, 3 h; inhibition, % at 7 µM; 370,000 tested, 0.62% active;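 active = inhibition above a per-campaign cutoff equal to the mean of compounds falling between control-based bounds plus 3 SD, cut at about 20% in these data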
MPTP inh: inhibitors of mitochondrial permeability transition pore | isolated mouse mitochondria, Ca2+ swelling absorbance, 30 min | inhibition, % at 10 µM | 360,000 tested, 1.4% active | AID 602449;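 active = inhibition of 50% or more, scaled per plate between neutral and stimulator controls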
Large screens that a line does not name were inactive.

N#Cc1ccsc1NC(=O)c1ccc2ncsc2c1	none (no result: NR3A LBD binder)
CCOc1ccc(N2C(=O)CC(NC3CCN(C(=O)c4cccc(Cl)c4)CC3)C2=O)cc1 (stereo not drawn)	none
CSCCC(NC(=O)CCC(=O)OCC(=O)[C@@]1(O)CCC2[C@@H]3CCC4=CC(=O)C=C[C@]4(C)C3[C@@H](O)C[C@@]21C)C(=O)O (stereo partly drawn)	none
CCS(=O)(=O)Nc1ccc(C2=NN(C(=O)c3ccco3)C(c3ccc(C)cc3)C2)cc1 (stereo not drawn)	none (no result: ADAM17 inh, ADAM10 inh)
COc1nc(-c2ccccc2)ccc1-c1noc(-c2ccco2)n1	SKN-1 inh 63
CC1=C(C(=O)OCC2CCCO2)C(c2ccccc2OC(C)C)C2=C(CC(c3ccco3)CC2=O)N1 (stereo not drawn)	SKN-1 inh 40
S=C(NCCc1ccccc1)N/N=C/c1ccc(Cl)cc1	none
O=C(c1ccc(OC2CCN(Cc3ccc(C(F)(F)F)cc3)CC2)cc1)N1CCCCC1	none
Cc1nc(C)c(CCNC(=O)c2ccc(C(F)(F)F)cc2)s1	NR3A LBD binder 16
CC(C)c1ccc(N(CC(=O)NN=C2CCN(C)CC2)S(=O)(=O)c2ccccc2)cc1	none
CC12CCC(C(=O)NCc3ccc(Cl)cc3)(OC1=O)C2(C)C (stereo not drawn)	NR3A LBD binder 11
COc1ccc(S(=O)(=O)NCC(c2ccco2)N2CCc3ccccc3C2)cc1 (stereo not drawn)	none
C[C@H]1CN([C@@H](C)CO)C(=O)c2cccc(NC(=O)c3cnccn3)c2O[C@@H]1CN(C)S(=O)(=O)c1ccc(F)cc1	none (no result: ADAM17 inh, ADAM10 inh)
Nc1c(S(=O)(=O)c2ccccc2)c2nc3ccccc3nc2n1/N=C/c1cccc(O)c1	NR3A LBD binder 25
CCC(C)N=CC1=C(O)CC(c2ccccc2)CC1=O (stereo not drawn)	none
CCOC(=O)c1cnc(SC)nc1Sc1ccccc1Cl	NR3A LBD binder 20
COc1cc(S(=O)(=O)N2CCC(c3nc4ccccc4s3)CC2)ccc1S(=O)(=O)N1CC(C)CC(C)C1 (stereo not drawn)	none
COc1cc(C(=O)NNC(=O)C2CC2)cc(OC)c1OC	NR3A LBD binder 15
O=C(Nc1ccccc1Sc1ccccc1)c1ccc(F)cc1	NR3A LBD binder 19
COc1ccc(C2CC(c3cccc(Cl)c3)=NN2c2ccc(S(N)(=O)=O)cc2)cc1 (stereo not drawn)	NR3A LBD binder 28
Cc1nc(Oc2ccccc2)c2oc3ccccc3c2n1	SKN-1 inh 38
Oc1ccc(Br)cc1-c1cc(-c2ccccc2)n[nH]1	NR3A LBD binder 29
O=[N+]([O-])c1[nH]cnc1/C=C/c1ccccc1	NR3A LBD binder 22
COc1ccc2c(c1)C1(Nc3ccccc3C(=O)N1c1ccccc1)C(=O)N2 (stereo not drawn)	none
CCCCCCn1c(N2CCC(C(N)=O)CC2)nc2c1c(=O)n(C)c(=O)n2C	SKN-1 inh 45.1
C=CCOc1ccc(/C=C/C(=O)Nc2ccc(C(=O)NC)cc2)cc1	NR3A LBD binder 24
COC(=O)c1sccc1NC(=O)Cc1ccc(Br)cc1	NR3A LBD binder 11.6
Cc1ccc(S(=O)(=O)NC2CC2)s1	none
CC(CC(=O)N(C)c1c(N)n(Cc2ccccc2)c(=O)[nH]c1=O)c1ccccc1 (stereo not drawn)	none
CC(C)(O)CC[C@@H](O)[C@](C)(O)C1CC[C@@]2(O)C3=CC(=O)[C@@H]4C[C@@H](O)[C@@H](O)C[C@]4(C)C3CC[C@]12C (stereo partly drawn)	NR3A LBD binder 10.1
CCOC(=O)C1CCN(Cc2nnc(-c3ccccc3C)o2)CC1	none
COc1ccc(OC)c(NC(=O)COC(=O)Cc2ccc(Br)cc2)c1	none
CN1/C(=C/C(=O)c2ccc(Cl)cc2)Sc2cc3c(cc21)OCO3	NR3A LBD binder 16
CCOC(=O)NC1(Nc2cccc(Cl)c2)Oc2ccccc2O1	none
Cn1c(C(=O)NCCCN2CCN(c3ccccc3F)CC2)cc2c(=O)[nH]c3ccccc3c21	NR3A LBD binder 17
CC(=O)n1cc([C@H]2C=C(C(=O)N3CCN(Cc4ccc5c(c4)OCO5)CC3)O[C@@H](OCCCCO)C2)c2ccccc21	none
NS(=O)(=O)c1ccc(NC(=S)NCCc2ccccc2)cc1	NR3A LBD binder 12
CNc1nc(Cl)c(SC)c(NCc2cccc(OC)c2)n1	NR3A LBD binder 17
COc1cc(Cl)ccc1OC1(C)CCN(Cc2cccn2-c2nccs2)C1 (stereo not drawn)	none (no result: NR3A LBD binder)
Cc1ccc2c(c1)C1CN(C)CCC1N2S(=O)(=O)c1ccc(C#N)cc1 (stereo not drawn)	none
CCCOc1ccc(C(=O)NNC(=S)NC(=O)c2cc(-c3ccccc3)nc3ccccc23)cc1	NR3A LBD binder 18
CCCCNC(=O)CC1N=C2c3ccccc3N=C(SCC(=O)Nc3ccccc3C)N2C1=O (stereo not drawn)	NR3A LBD binder 18
CC(=O)N1c2ccc(S(=O)(=O)N(C)CC(=O)N3CCCC3)cc2CC1C (stereo not drawn)	none (no result: ADAM17 inh, ADAM10 inh)
CSc1cccc(NC(=O)C2C3C=CC4(O3)C2C(=O)N(CCN2CCOCC2)C4C(=O)NC2CCCCC2)c1 (stereo not drawn)	SKN-1 inh 37
CCOc1ccc(-n2c(=S)sc3c(=O)n(-c4ccccc4)c(SCC(=O)O)nc32)cc1	none
